ChEMBL document CHEMBL4334445, “Caspase-Dependent Apoptosis in Prostate Cancer Cells and Zebrafish by Corchorusoside C from Streptocaulon juventas” (J Nat Prod, 2019)
pIC50: −log10 of the molar value. Active and inactive are the calls of the source.

Tests used:
[1] = target: Sodium/potassium-transporting ATPase (Homo sapiens) (UniProt P05023+P14415+P05026+P50993+P54709+P13637+Q13733+P54710); assay: Inhibition of Na+/K+ ATPase pump in human DU145 cells assessed as increase in intracellular calcium level at 50 uM measured after 5 hrs by Fura-2/AM dye based fluorescence assay; type: cell-based
Method in brief: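 DU-145 cells at 1×10^4 per well treated 5 h (0–50 μM), DMSO/water negative control; medium removed, loaded with 5 μM fura-2 AM then 2.5 mM probenecid; intracellular Ca2+ from emission 510 nm ratio at 340/380 nm excitation; two independent experiments.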

[2] = Toxicity in 24 hrs post fertilized zebrafish embryo assessed as malformation of spine curvature at 50 uM measured after 24 hrs by microscopic analysis; design: species or system Danio rerio; settings: in vivo
Method in brief: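 Zebrafish embryos raised in an automated housing system at 28 °C to 24 hpf, then exposed for 24 h to test agent at 50 μM in vehicle (1% DMSO in water). Digoxin and cycloheximide at 50 μM served as positive controls, with an untreated control. Morphology was then inspected and photographed by light microscopy.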

[3] = Toxicity in 24 hrs post fertilized zebrafish embryo assessed as effect on tail development at 50 uM measured after 24 hrs by microscopic analysis; design: species or system Danio rerio; settings: in vivo
Method in brief: (§1)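 Embryos raised at 28 °C to 24 hpf, then exposed to 50 μM in 1% DMSO in water (vehicle control) for 24 h; larvae examined and photographed by light microscopy for developmental morphology.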

[4] = tested on: HT-29; assay: Cytotoxicity against human HT-29 cells assessed as reduction in cell viability measured after 72 hrs by SRB assay; type: functional, cell-based
[5] = Toxicity in 24 hrs post fertilized zebrafish embryo assessed as effect on brain development at 50 uM measured after 24 hrs by microscopic analysis; design: species or system Danio rerio; settings: in vivo; method in brief: as §1
[6] = tested on: DU-145; assay: Cell cycle arrest in human DU145 cells assessed as increase in sub-G1 phase population at 0.005 to 5 uM after 24 hrs by RNase/propidium iodide staining based FACScalibur flow cytometry analysis; type: functional
Method in brief: (§2)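 DU-145 cells in 6-cm plates treated 0.005–5 μM for 24 h; trypsinised, fixed in 70% ethanol, RNase incubation 1 h at 37 °C, propidium iodide stained; flow cytometry, excitation 488 nm, emission 617 nm; percentage of cells per phase vs control; two independent experiments.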

[7] = Toxicity in 24 hrs post fertilized zebrafish embryo assessed as effect on gut development at 50 uM measured after 24 hrs by microscopic analysis; design: species or system Danio rerio; settings: in vivo; method in brief: as §1
[8] = tested on: DU-145; assay: Decrease in ICAM1 expression in human DU145 cells after 12 hrs by Western blot analysis; type: functional, cell-based
Method in brief: (§3)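 DU-145 cells in DMEM treated 0.05–50 μM for 12 h, DMSO/water vehicle control; lysates quantified by BCA, 20 μg protein on 10% Bis-Tris SDS-PAGE, transferred to PVDF, blocked with 3% BSA, primary antibody overnight, secondary 1 h, chemiluminescent detection, band densitometry; three independent assays, one-way ANOVA with Dunnett's test.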

[9] = tested on: PC-3; assay: Cytotoxicity against human PC3 cells assessed as reduction in cell viability measured after 72 hrs by SRB assay; type: functional, cell-based
[10] = tested on: DU-145; assay: Decrease in NF-KappaB p50 subunit expression in human DU145 cells at 0.05 to 50 uM measured after 12 hrs by Western blot analysis; type: functional, cell-based; method in brief: as §3
[11] = Toxicity in 24 hrs post fertilized zebrafish embryo assessed as effect on trunk development at 50 uM measured after 24 hrs by microscopic analysis; design: species or system Danio rerio; settings: in vivo; method in brief: as §1
[12] = Toxicity in zebrafish assessed as effect on intracellular calcium level at 50 uM measured after 5 hrs by Fura-2/AM dye based fluorescence assay; type: cell-based, Danio rerio; settings: in vivo
[13] = tested on: DU-145; assay: Induction of apoptosis in human DU145 cells assessed as cell detachment from monolayer surface at 0.003 to 0.3 uM measured upto 72 hrs by microscopic analysis; type: functional, cell-based
[14] = Selectivity index, ratio of IC50 for human CCD-112CoN cells to IC50 for human HT-29 cells
[15] = tested on: DU-145; assay: Induction of apoptosis in human DU145 cells assessed as cell shrinkage at 0.003 to 0.3 uM measured upto 72 hrs by microscopic analysis; type: functional, cell-based
[16] = tested on: DU-145; assay: Induction of apoptosis in human DU145 cells assessed assessed as increase in caspase 3 expression at 0.05 to 50 uM after 12 hrs by Western blot analysis; type: functional, cell-based; method in brief: as §3
[17] = tested on: DU-145; assay: Induction of apoptosis in human DU145 cells assessed as reduction in Bcl2 protein expression at 5 to 50 uM measured after 12 hrs by Western blot analysis; type: functional, cell-based; method in brief: as §3
[18] = Toxicity in 24 hrs post fertilized zebrafish embryo assessed as effect on heart development at 50 uM measured after 24 hrs by microscopic analysis; design: species or system Danio rerio; settings: in vivo; method in brief: as §1
[19] = tested on: DU-145; assay: Cytotoxicity against human DU145 cells assessed as reduction in cell viability measured after 24 hrs by SRB assay; type: functional, cell-based; settings: DU-145, 24 h
Method in brief: (§4)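 DU-145 cells seeded at 5×10^4 cells/mL, compound 30–3×10^-4 μM for 24 or 48 h at 37 °C, 5% CO2; TCA fixation, 0.4% SRB staining, Tris-base solubilisation, absorbance 515 nm; timed IC50 by non-linear regression.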

[20] = tested on: DU-145; assay: Induction of apoptosis in human DU145 cells assessed assessed as increase in caspase 7 expression at 0.05 to 50 uM after 12 hrs by Western blot analysis; type: functional, cell-based; method in brief: as §3
[21] = tested on: DU-145; assay: Induction of apoptosis in human DU145 cells assessed as decrease in number of cells at 0.003 to 0.3 uM measured upto 72 hrs by microscopic analysis; type: functional, cell-based
[22] = tested on: DU-145; assay: Cytotoxicity against human DU145 cells assessed as reduction in cell viability measured after 48 hrs by SRB assay; type: functional, cell-based; settings: DU-145, 48 h; method in brief: as §4
[23] = tested on: DU-145; assay: Induction of apoptosis in human DU145 cells assessed as increase in apoptotic cells at 0.003 to 0.3 uM measured upto 72 hrs by microscopic analysis; type: functional, cell-based
[24] = tested on: DU-145; assay: Cell cycle arrest in human DU145 cells assessed as decrease in G1 phase population at 0.005 to 5 uM after 24 hrs by RNase/propidium iodide staining based FACScalibur flow cytometry analysis; type: functional; method in brief: as §2
[25] = tested on: DU-145; assay: Induction of ROS generation in human DU145 cells at 0.5 to 50 uM measured after 5 hrs by DCFHDA probe based fluorescence assay; type: functional, cell-based
Method in brief: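 DU-145 cells seeded at 5×10^4/mL, treated 0.5–50 μM, incubated at 37 °C for 5 h; DCFH-DA 10 μM added; fluorescence at excitation 485 / emission 530 nm vs DMSO control; triplicate, two independent experiments, one-way ANOVA with Dunnett's test.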

[26] = tested on: DU-145; assay: Induction of apoptosis in human DU145 cells assessed as increase in PARP1 protein expression at 5 to 50 uM measured after 12 hrs by Western blot analysis; type: functional, cell-based; method in brief: as §3
[27] = species: Danio rerio; assay: Downregulation of NF-kappaB p65 expression in zebrafish at 0.6 to 15 uM by Western blot analysis; type: functional, organism-based
Method in brief: (§5)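 Zebrafish larvae at 72 hpf exposed for 3 h to a range of concentrations, frozen on dry ice and homogenised; BCA protein assay, 20 μg on 10% Bis-Tris SDS-PAGE, PVDF transfer, 3% BSA block, primary antibody overnight, secondary 1 h, chemiluminescent detection, densitometry.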

[28] = species: Danio rerio; assay: Effect on NF-KappaB p50 expression in zebrafish at 0.6 to 15 uM by Western blot analysis; type: functional, organism-based; method in brief: as §5
[29] = tested on: DU-145; assay: Decrease in NF-KappaB p65 subunit expression in human DU145 cells at 0.05 to 50 uM measured after 12 hrs by Western blot analysis; type: functional, cell-based; method in brief: as §3
[30] = species: Danio rerio; assay: Increase in caspase 3 level in zebrafish at 0.6 to 15 uM by Western blot analysis; type: functional, organism-based; method in brief: as §5
[31] = tested on: DU-145; assay: Decrease in IKK alpha expression in human DU145 cells measured after 12 hrs by Western blot analysis; type: functional, cell-based; method in brief: as §3
[32] = tested on: DU-145; assay: Cytotoxicity against human DU145 cells assessed as reduction in cell viability measured after 72 hrs by SRB assay; type: functional, cell-based
[33] = tested on: DU-145; assay: Decrease in IKKbeta expression in human DU145 cells measured after 12 hrs by Western blot analysis; type: functional, cell-based; method in brief: as §3
[34] = tested on: DU-145; assay: Induction of mitochondrial membrane potential loss in human DU145 cells after 2 hrs by JC1 staining based fluorescence assay; type: functional, cell-based; settings: DU-145, 2 h
[35] = species: Danio rerio; assay: Effect on IKKbeta expression in zebrafish at 0.6 to 15 uM by Western blot analysis; type: functional, organism-based; method in brief: as §5
[36] = tested on: MDA-MB-231; assay: Cytotoxicity against human MDA-MB-231 cells assessed as reduction in cell viability measured after 72 hrs by SRB assay; type: functional, cell-based; settings: MDA-MB-231, 72 h
[37] = tested on: MCF7; assay: Cytotoxicity against human MCF7 cells assessed as reduction in cell viability measured after 72 hrs by SRB assay; type: functional, cell-based
[38] = species: Danio rerio; assay: Effect on caspase 7 level in zebrafish at 0.6 to 15 uM by Western blot analysis; type: functional, organism-based; method in brief: as §5
[39] = species: Danio rerio; assay: Downregulation of IKKalpha expression in zebrafish at 0.6 to 15 uM by Western blot analysis; type: functional, organism-based; method in brief: as §5
[40] = Toxicity in 24 hrs post fertilized zebrafish embryo assessed as effect on vasculature at 50 uM measured after 24 hrs by microscopic analysis; design: species or system Danio rerio; settings: in vivo; method in brief: as §1
[41] = tested on: DU-145; assay: Induction of morphological changes in human DU145 cells assessed as apoptotic cell death at 0.003 to 0.3 uM measured upto 72 hrs by microscopic analysis; type: functional, cell-based
[42] = Cytotoxicity against human CCD-112CoN cells assessed as reduction in cell viability measured after 72 hrs by SRB assay; type: cell-based
[43] = tested on: HeLa; assay: Cytotoxicity against human HeLa cells assessed as reduction in cell viability measured after 72 hrs by SRB assay; type: functional, cell-based
[44] = tested on: DU-145; assay: Induction of apoptosis in human DU145 cells assessed assessed as caspase 3/7 activity after 5 hrs by caspase-Glo 3/7 reagent based luminescence assay; type: functional, cell-based
Method in brief: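 DU-145 cells at 1×10^4 per well treated 0.08–8 μM for 5 h, DMSO/water vehicle; Caspase-Glo 3/7 reagent added, 2 h incubation, luminescence read; three independent assays, one-way ANOVA with Dunnett's test.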

C[C@H]1O[C@@H](O[C@H]2[C@@H](O)C[C@H](O[C@H]3[C@@H](O)C[C@H](O[C@H]4CC[C@@]5(C)[C@H](CC[C@@H]6[C@@H]5C[C@@H](O)[C@]5(C)[C@@H](C7=CC(=O)OC7)CC[C@]65O)C4)O[C@@H]3C)O[C@@H]2C)C[C@H](O)[C@@H]1O [DIGOXIN]
active: inhibition [1]
Toxic: Activity [2]

C[C@H]1O[C@@H](O[C@H]2CC[C@]3(C)[C@H]4CC[C@]5(C)[C@@H](C6=CC(=O)OC6)CC[C@]5(O)[C@@H]4CC[C@]3(O)C2)C[C@H](O)[C@@H]1O[C@@H]1O[C@H](CO)[C@@H](O)[C@H](O)[C@H]1O
7.10: pIC50 ([32]; DU-145, 72 h)
6.92: pIC50 ([4]; HT-29, 72 h)
6.52: pIC50 [34]
4.95: pIC50 [19]
5.57: pIC50 [42]
22.5: Ratio IC50 [14]
inactive: Activity [28] | Activity [35] | Activity [38]
7.00: pIC50 ([37]; MCF7, 72 h)
6.70: pIC50 ([9]; PC-3, 72 h) | pIC50 [36]
Non-Toxic: Activity [3] | Activity [5] | Activity [7] | Activity [11] | Activity [12] | Activity [18] | Activity [40]
5.92: pIC50 [22]
active: Activity [4] Dose-dependent effect | Activity [6] | Activity [8] Dose-dependent effect | Activity [9] Dose-dependent effect | inhibition [10] | Activity [13] | inhibition [1] | Activity [15] | Activity [16] | Activity [17] | Activity [20] | Activity [21] | Activity [23] | Activity [24] | Activity [25] | Activity [26] | Activity [27] | inhibition [29] | Activity [30] | inhibition [31] Dose-dependent effect | Activity [32] Dose-dependent effect | inhibition [33] Dose-dependent effect | Activity [37] Dose-dependent effect | Activity [39] | Activity [41] | Activity [43] Dose-dependent effect | Activity [44] Dose-dependent effect
6.72: pIC50 [43]
